Measurements taken from ChEMBL document CHEMBL4043132, “3-O-Substituted-3',4',5'-trimethoxyflavonols: Synthesis and cell-based evaluation as anti-prostate cancer agents” (Bioorg Med Chem, 2017).

Key:
PC-3 [1] = assay: Induction of apoptosis in human PC3 cells assessed as viable cells at 20 uM after 16 hrs by F2N12S and CYTOX AADvanced double staining-based flow cytometric analysis (reference value: 95%); format: functional; conditions: PC-3, 16 h, read-out: Activity
PC-3 [2] = assay: Induction of apoptosis in human PC3 cells assessed as viable cells at 30 uM after 16 hrs by F2N12S and CYTOX AADvanced double staining-based flow cytometric analysis (reference value: 95%); format: functional; conditions: PC-3, 16 h, read-out: Activity
PC-3 [3] = assay: Antiproliferative activity against human PC3 cells after 3 days by WST-1 assay; format: functional, cell-based; conditions: PC-3, 72 h
Procedure, shortened: (§1)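 Cells from ATCC; PC-3 and LNCaP grown in RPMI-1640 and DU145 in EMEM, each with 10% FBS and 1% penicillin/streptomycin, 37 °C, 5% CO2. Seeded 3,200 cells/well and exposed for 3 days to at least five doses, with DMSO as vehicle control. WST-1 reagent added for 3 h at 37 °C, absorbance read at 430 nm. IC50 taken from a linear inhibition plot; mean ± SD of three independent experiments.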

PC-3 [4] = assay: Induction of apoptosis in human PC3 cells assessed as viable cells at 10 uM after 16 hrs by F2N12S and CYTOX AADvanced double staining-based flow cytometric analysis (reference value: 95%); format: functional; conditions: PC-3, 16 h, read-out: Activity
PC-3 [5] = assay: Induction of apoptosis in human PC3 cells assessed as viable cells at 5 uM after 16 hrs by F2N12S and CYTOX AADvanced double staining-based flow cytometric analysis (reference value: 95%); format: functional; conditions: PC-3, 16 h, read-out: Activity
PC-3 [6] = assay: Cell cycle arrest in human PC3 cells assessed as accumulation at G2/M phase at 10 uM after 16 hrs by propidium iodide staining-based flow cytometry (reference value: 32.3%); format: functional
PWR-1E = assay: Antiproliferative activity against human PWR-1E cells after 3 days by WST-1 assay; format: cell-based; conditions: 72 h
Procedure, shortened: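 PWR-1E benign prostate epithelial cells grown in keratinocyte serum-free medium with bovine pituitary extract and recombinant human EGF. Seeded 3,200 cells/well and treated for 3 days at 37 °C, with DMSO as vehicle control. WST-1 reagent added for 3 h, absorbance read at 430 nm. IC50 from a linear inhibition plot over at least five doses; mean ± SD, n = 3.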

LNCaP = assay: Antiproliferative activity against human LNCAP cells after 3 days by WST-1 assay; format: functional, cell-based; conditions: 72 h; procedure, shortened: as §1
PC-3 [7] = assay: Induction of apoptosis in human PC3 cells assessed as necrotic cells at 100 uM after 16 hrs by F2N12S and CYTOX AADvanced double staining-based flow cytometric analysis (reference value: 2 to 3%); format: functional
PC-3 [8] = assay: Induction of apoptosis in human PC3 cells assessed as apoptotic cells at 30 uM after 16 hrs by F2N12S and CYTOX AADvanced double staining-based flow cytometric analysis (reference value: 2 to 3%); format: functional
PC-3 [9] = assay: Induction of apoptosis in human PC3 cells assessed as apoptotic cells at 50 uM after 16 hrs by F2N12S and CYTOX AADvanced double staining-based flow cytometric analysis (reference value: 2 to 3%); format: functional
PC-3 [10] = assay: Induction of apoptosis in human PC3 cells assessed as apoptotic cells at 20 uM after 16 hrs by F2N12S and CYTOX AADvanced double staining-based flow cytometric analysis (reference value: 2 to 3%); format: functional
PC-3 [11] = assay: Cell cycle arrest in human PC3 cells assessed as accumulation at G0/G1 phase at 20 uM after 16 hrs by propidium iodide staining-based flow cytometry (reference value: 34.1%); format: functional
PC-3 [12] = assay: Induction of apoptosis in human PC3 cells assessed as apoptotic cells at 100 uM after 16 hrs by F2N12S and CYTOX AADvanced double staining-based flow cytometric analysis (reference value: 2 to 3%); format: functional
PC-3 [13] = assay: Induction of apoptosis in human PC3 cells assessed as necrotic cells at 20 uM after 16 hrs by F2N12S and CYTOX AADvanced double staining-based flow cytometric analysis (reference value: 2 to 3%); format: functional
[14] = Cmax in C57BL/6J mouse prostate at 240 mg/kg, po administered as single dose measured after 6 hrs post administration; format: ADME, organism-based, Prostate gland; design: dose 240 mg/kg, route oral
PC-3 [15] = assay: Induction of apoptosis in human PC3 cells assessed as apoptotic cells at 5 uM after 16 hrs by F2N12S and CYTOX AADvanced double staining-based flow cytometric analysis (reference value: 2 to 3%); format: functional
PC-3 [16] = assay: Induction of apoptosis in human PC3 cells assessed as necrotic cells at 50 uM after 16 hrs by F2N12S and CYTOX AADvanced double staining-based flow cytometric analysis (reference value: 2 to 3%); format: functional
PC-3 [17] = assay: Cell cycle arrest in human PC3 cells assessed as accumulation at G2/M phase at 10 uM after 24 hrs by propidium iodide staining-based flow cytometry (reference value: 27.8%); format: functional
PC-3 [18] = assay: Cell cycle arrest in human PC3 cells assessed as accumulation at G0/G1 phase at 10 uM after 24 hrs by propidium iodide staining-based flow cytometry (reference value: 37.5%); format: functional
PC-3 [19] = assay: Induction of apoptosis in human PC3 cells assessed as apoptotic cells at 10 uM after 16 hrs by F2N12S and CYTOX AADvanced double staining-based flow cytometric analysis (reference value: 2 to 3%); format: functional
PC-3 [20] = assay: Induction of apoptosis in human PC3 cells assessed as necrotic cells at 5 uM after 16 hrs by F2N12S and CYTOX AADvanced double staining-based flow cytometric analysis (reference value: 2 to 3%); format: functional
PC-3 [21] = assay: Cell cycle arrest in human PC3 cells assessed as accumulation at S phase at 10 uM after 16 hrs by propidium iodide staining-based flow cytometry (reference value: 9.9%); format: functional
PC-3 [22] = assay: Induction of apoptosis in human PC3 cells assessed as necrotic cells at 1 uM after 16 hrs by F2N12S and CYTOX AADvanced double staining-based flow cytometric analysis (reference value: 2 to 3%); format: functional
DU-145 = assay: Antiproliferative activity against human DU145 cells after 3 days by WST-1 assay; format: functional, cell-based; conditions: DU-145, 72 h; procedure, shortened: as §1
PC-3 [23] = assay: Cell cycle arrest in human PC3 cells assessed as accumulation at G2/M phase at 20 uM after 24 hrs by propidium iodide staining-based flow cytometry (reference value: 27.8%); format: functional
PC-3 [24] = assay: Cell cycle arrest in human PC3 cells assessed as accumulation at G0/G1 phase at 10 uM after 16 hrs by propidium iodide staining-based flow cytometry (reference value: 34.1%); format: functional
PC-3 [25] = assay: Induction of apoptosis in human PC3 cells assessed as viable cells at 100 uM after 16 hrs by F2N12S and CYTOX AADvanced double staining-based flow cytometric analysis (reference value: 95%); format: functional; conditions: PC-3, 16 h, read-out: Activity
PC-3 [26] = assay: Induction of apoptosis in human PC3 cells assessed as viable cells at 1 uM after 16 hrs by F2N12S and CYTOX AADvanced double staining-based flow cytometric analysis (reference value: 95%); format: functional; conditions: PC-3, 16 h, read-out: Activity
PC-3 [27] = assay: Induction of apoptosis in human PC3 cells assessed as apoptotic cells at 1 uM after 16 hrs by F2N12S and CYTOX AADvanced double staining-based flow cytometric analysis (reference value: 2 to 3%); format: functional
PC-3 [28] = assay: Cell cycle arrest in human PC3 cells assessed as accumulation at G0/G1 phase at 20 uM after 24 hrs by propidium iodide staining-based flow cytometry (reference value: 37.5%); format: functional
PC-3 [29] = assay: Induction of apoptosis in human PC3 cells assessed as apoptotic cells after 16 hrs by F2N12S and CYTOX AADvanced double staining-based flow cytometric analysis; format: functional, cell-based
PC-3 [30] = assay: Cell cycle arrest in human PC3 cells assessed as accumulation at S phase at 10 uM after 24 hrs by propidium iodide staining-based flow cytometry (reference value: 8.0%); format: functional
PC-3 [31] = assay: Cell cycle arrest in human PC3 cells assessed as accumulation at S phase at 20 uM after 16 hrs by propidium iodide staining-based flow cytometry (reference value: 9.9%); format: functional
PC-3 [32] = assay: Induction of apoptosis in human PC3 cells assessed as necrotic cells at 10 uM after 16 hrs by F2N12S and CYTOX AADvanced double staining-based flow cytometric analysis (reference value: 2 to 3%); format: functional
PC-3 [33] = assay: Induction of apoptosis in human PC3 cells assessed as viable cells at 50 uM after 16 hrs by F2N12S and CYTOX AADvanced double staining-based flow cytometric analysis (reference value: 95%); format: functional; conditions: PC-3, 16 h, read-out: Activity
PC-3 [34] = assay: Cell cycle arrest in human PC3 cells assessed as accumulation at G2/M phase at 20 uM after 16 hrs by propidium iodide staining-based flow cytometry (reference value: 32.3%); format: functional
PC-3 [35] = assay: Induction of apoptosis in human PC3 cells assessed as necrotic cells at 30 uM after 16 hrs by F2N12S and CYTOX AADvanced double staining-based flow cytometric analysis (reference value: 2 to 3%); format: functional
PC-3 [36] = assay: Cell cycle arrest in human PC3 cells assessed as accumulation at S phase at 20 uM after 24 hrs by propidium iodide staining-based flow cytometry (reference value: 8.0%); format: functional

## COc1cc(-c2oc3ccccc3c(=O)c2O)cc(OC)c1OC
PC-3 [1]
  viability at 20 µM: 47%
PC-3 [2]
  viability at 30 µM: 43%
PC-3 [3]
  IC50: 32.1 µM
PC-3 [4]
  viability at 10 µM: 66%
PC-3 [5]
  viability at 5 µM: 81%
PC-3 [6]
  Activity: 33%
PWR-1E
  IC50: > 50 µM
LNCaP
  IC50: 14.7 µM
PC-3 [7]
  Activity: 3%
PC-3 [8]
  Activity: 54%
PC-3 [9]
  Activity: 61%
PC-3 [10]
  Activity: 50%
PC-3 [11]
  Activity: 33.3%
PC-3 [12]
  Activity: 73%
PC-3 [13]
  Activity: 3%
[14]
  Cmax: 18.4 nM
PC-3 [15]
  Activity: 11%
PC-3 [16]
  Activity: 2%
PC-3 [17]
  Activity: 33.3%
PC-3 [18]
  Activity: 34.6%
PC-3 [19]
  Activity: 39%
PC-3 [20]
  Activity: 2%
PC-3 [21]
  Activity: 12.3%
PC-3 [22]
  Activity: 2%
DU-145
  IC50: 27.2 µM
PC-3 [23]
  Activity: 31.2%
PC-3 [24]
  Activity: 31.2%
PC-3 [25]
  viability at 100 µM: 24%
PC-3 [26]
  viability at 1 µM: 90%
PC-3 [27]
  Activity: 6%
PC-3 [28]
  Activity: 33.8%
PC-3 [29]
  Activity: Dose-dependent effect
PC-3 [30]
  Activity: 6%
PC-3 [31]
  Activity: 11.7%
PC-3 [32]
  Activity: 2%
PC-3 [33]
  viability at 50 µM: 45%
PC-3 [34]
  Activity: 26.6%
PC-3 [35]
  Activity: 2%
PC-3 [36]
  Activity: 6%

## CCCCCN(CCCCC)CCCOc1c(-c2cc(OC)c(OC)c(OC)c2)oc2ccccc2c1=O
PC-3 [1]
  viability at 20 µM: 0%
PC-3 [2]
  viability at 30 µM: 0%
PC-3 [3]
  IC50: 5.8 µM
PC-3 [4]
  viability at 10 µM: 3%
PC-3 [5]
  viability at 5 µM: 46%
PC-3 [6]
  Activity: 28.6%
PWR-1E
  IC50: 14.8 µM
LNCaP
  IC50: 5.1 µM
PC-3 [7]
  Activity: 72%
PC-3 [8]
  Activity: 92%
PC-3 [9]
  Activity: 65%
PC-3 [10]
  Activity: 94%
PC-3 [11]
  Activity: 40.8%
PC-3 [12]
  Activity: 27%
PC-3 [13]
  Activity: 6%
PC-3 [15]
  Activity: 51%
PC-3 [16]
  Activity: 35%
PC-3 [17]
  Activity: 25.4%
PC-3 [18]
  Activity: 52.6%
PC-3 [19]
  Activity: 93%
PC-3 [20]
  Activity: 3%
PC-3 [21]
  Activity: 4.5%
PC-3 [22]
  Activity: 2%
DU-145
  IC50: 12.3 µM
PC-3 [23]
  Activity: 26.4%
PC-3 [24]
  Activity: 51.3%
PC-3 [25]
  viability at 100 µM: 0%
PC-3 [26]
  viability at 1 µM: 87%
PC-3 [27]
  Activity: 10%
PC-3 [28]
  Activity: 59.8%
PC-3 [29]
  Activity: Dose-dependent effect
PC-3 [30]
  Activity: 3.7%
PC-3 [31]
  Activity: 6.5%
PC-3 [32]
  Activity: 4%
PC-3 [33]
  viability at 50 µM: 0%
PC-3 [34]
  Activity: 34.8%
PC-3 [35]
  Activity: 8%
PC-3 [36]
  Activity: 1.9%
